High-throughput results deposited in PubChem by The Scripps Research Institute Molecular Screening Center.
TAAR1 antag: antagonists of human TAAR1; Q96RJ0; CHO RD-HGA16 TAAR1, Fluo-8 calcium fluorescence, antagonist; inhibition, % at 3 µM; 360,000 compounds, 1.5% hits;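 active means inhibition above a per-plate cutoff, the mean inhibition of test compounds on that plate plus 3 SD, cut at about 49% in these data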
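Test system – hTAAR1-expressing CHO RD-HGA16 cells, Gα16-coupled · Also added – β-PEA at EC80 concentration, post-compound challenge · Compound – 3 µM, single point · Incubation – dye loading 75 min at 37 °C, then 30 min room temperature · Measured by – Fluo-8 intracellular calcium dye fluorescence, real-time kinetic reads · Benchmarks – vehicle and agonist controls · Replicates – singlicate, one well per test compound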
TAAR1 agonist: agonists of human TAAR1 | activation, % at 3 µM | 360,000 compounds, 0.99% hits | Q96RJ0 | CHO RD-HGA16 TAAR1, Fluo-8 calcium fluorescence; vehicle wells 0%, saturating PEA agonist 100%;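 active means activation above the mean activation of all test compounds in the run plus 3 SD, cut at about 38% in these data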
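Test system: RD-HGA16 (CHO) cells co-expressing Gα16 and hTAAR1; dosing: one-point dosing at 3 µM (nominal); timing: 17-24 h seeding, 75 min 37 °C dye, 30 min RT; signal: kinetic Fluo-8 calcium fluorescence; read-out basis: % activation relative to PEA EC100 response; controls: DMSO and PEA EC100; replicates: n 1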
M1 ag: human M1 muscarinic receptor agonism. P11229. activation, % at 3 µM. CHO-K1 hM1, Fluo-8 calcium fluorescence, agonist mode; 0% DMSO, 100% acetylcholine EC100. 360,000 compounds, 0.33% hits;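 active means activation above the run's mean compound activation plus 3 SD, cut at about 16% in these data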;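 further: peak over basal fluorescence ratio within a 140 s kinetic read after compound addition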
Target sequence (P11229 whole entry, looked up): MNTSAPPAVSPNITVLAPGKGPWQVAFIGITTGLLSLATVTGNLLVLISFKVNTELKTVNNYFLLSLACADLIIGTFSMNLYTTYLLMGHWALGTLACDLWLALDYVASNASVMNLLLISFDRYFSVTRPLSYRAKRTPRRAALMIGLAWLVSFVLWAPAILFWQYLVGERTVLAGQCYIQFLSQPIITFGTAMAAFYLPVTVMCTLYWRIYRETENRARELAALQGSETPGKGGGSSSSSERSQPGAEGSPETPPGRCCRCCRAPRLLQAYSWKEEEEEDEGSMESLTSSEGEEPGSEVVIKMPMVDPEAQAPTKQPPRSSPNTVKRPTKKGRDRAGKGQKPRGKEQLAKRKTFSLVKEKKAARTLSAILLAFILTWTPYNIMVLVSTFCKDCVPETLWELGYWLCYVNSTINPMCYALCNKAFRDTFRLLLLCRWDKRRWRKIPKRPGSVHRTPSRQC
HTR2A ag: activates the mouse 5-HT2A serotonin receptor; CHO-K1 mHTR2A beta-arrestin complementation, luminescence; percent of 30 µM serotonin response; activation, % at 7.6 µM; 360,000 compounds, 0.66% hits; AID 624169;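 active means activation above a run cutoff, the mean activation of all tested compounds plus 3 SD, cut at about 14% in these data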
CHRM1 PAM: human CHRM1 positive allosteric modulation | P11229 | CHO-K1 hM1, Fluo-8 calcium fluorescence, ACh EC20; 0% = ACh EC20, 100% = maximal ACh | activation, % at 3 µM | 360,000 compounds, 0.088% hits | AID 588819; in the data active means activation above about 19%, passing the limit was not always enough
M1 antag: human CHRM1 antagonism; 360,000 compounds, 1.3% hits; AID 588852; inhibition, % at 3 µM; CHO-K1 hM1, Fluo-8 calcium fluorescence, ACh EC80 antagonist;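 active means percent inhibition above its own plate's cutoff, namely the mean of that plate's compound wells plus 3 SD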;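 further: peak over basal fluorescence ratio during 140 s after agonist addition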
Hits are given with their value; i = inactive; nt = no result given. The list is not random: actives were taken first. Their share in the collection is about 3.9%.

SMILES | TAAR1 antag | TAAR1 agonist | M1 ag | HTR2A ag | CHRM1 PAM | M1 antag
CC(OC(=O)CCCN=C1NS(=O)(=O)c2ccccc21)C(=O)c1ccccc1 (stereo not drawn) | i | i | 19 | i | i | i
COC(=O)c1cc2c(c3c4cc(C)ccc4n(S(=O)(=O)c4cccc(C)c4)c13)C(=O)N(Cc1ccc(N(C)C)cc1)C2 | i | i | nt | nt | nt | nt
Cc1ccc(N/C(N)=N/c2nc(C)cc(C)n2)cc1 | i | i | i | i | i | i
CC(C)(C)C(=O)CSc1ccc(S(=O)(=O)N2CCN(Cc3ccccc3)CC2)cn1 | i | i | i | i | i | i
CCOC(=O)c1ccc(NC(=O)c2nc[nH]c2C(=O)NCCCCCNC(=O)OC(C)(C)C)cc1 | 56 | i | i | i | i | i
COc1ccc(/C=C2\N=C(C)N(c3ccc4ccccc4c3)C2=O)cc1OC | 65.7 | i | i | i | i | i
CCN1C(=O)[C@@H]2Cc3c([nH]c4ccccc34)C(c3ccc(OC)cc3)N2C1=S (stereo partly drawn) | nt | nt | i | i | i | 71
CSc1ccccc1CNc1nc(NCC2CC2)nc2ccsc12 | i | i | i | i | i | 39
O=C(O)CN1C(=O)/C(=C\c2cc([N+](=O)[O-])ccc2OCc2ccccc2Cl)SC1=S | i | i | i | i | i | i
Cc1cc(C)n(Cc2ccc(NC(=O)c3ccc(COc4ccccc4Br)cc3)cc2)n1 | 49 | i | i | i | i | i
COc1cccc2cc(-c3nnc(SCC(=O)Nc4nc(C)cs4)n3C)oc12 | i | i | i | 24.7 | i | i
CC(C)n1nnnc1SCC(=O)NCCc1ccccc1 | i | i | i | i | i | i
COc1ccc2sc(N(CCCN(C)C)C(=O)c3ccc(S(=O)(=O)N4CCc5ccccc5C4)cc3)nc2c1 | i | 40.0 | i | i | i | i
O=C1NC(=S)NC1(c1ccccc1)c1ccccc1 | i | i | i | i | i | 47
Cc1onc(-c2ccccc2Cl)c1C(=O)NCc1nnnn1-c1ccc(F)c(F)c1 | i | i | i | i | i | i
COc1ccc(-n2nc(C(=O)NCC(=O)N3CCN(c4ccccn4)CC3)c3ccccc3c2=O)cc1OC | 57 | i | i | i | i | 37
COC(=O)N1C[C@H](OCc2ccccc2)[C@H]2C[C@@H]1c1ccccc1O2 | i | i | nt | nt | nt | nt
CCCCCCCCN1C(=O)[C@@H](CC(=O)NCCCN2CCCC2=O)C[C@@]2(C(=O)OC)C1=C[C@H](C(C)(C)C)O[C@@H]2C | i | i | nt | nt | nt | nt
O=C(NNC(=O)c1cc(-c2cccnc2)nc2ccccc12)Nc1ccc(Cl)cc1 | 82 | i | i | i | i | 63
CCNC(=O)N(C)[C@H]1C[C@@H](c2ccccc2)N(C(C)=O)C[C@H]1CO | i | i | nt | nt | nt | nt
CCc1ccc(OS(=O)(=O)c2cn(C)c(=O)n(C)c2=O)cc1 | i | i | i | i | i | i
Cc1ccc2c(c1)c1c(n2CC(O)CN2CCCCC2C)CCCC1 (stereo not drawn) | i | i | i | i | i | 42
OCCNCc1ccc(-c2ccccc2)cc1 | i | i | i | i | i | i
O=S(=O)(Cc1ccc(Cl)cc1)Oc1ccc(Cl)cc1 | 55 | i | i | i | i | i
CCN(CCO)Cc1csc2ccccc12 | i | i | i | i | i | i
Cc1cc(OCCCC(=O)Nc2cccc(-n3cnnn3)c2)ccc1Cl | 60 | i | i | i | i | i
C=CCNC(=S)Nc1ccc2cn[nH]c2c1 | i | i | i | i | i | i
CCCCNC(=S)N1CCN(CC)CC1 | i | 39 | i | i | i | i
COC(=O)c1ccc(C2c3[nH]c4ccccc4c3C[C@H]3C(=O)N(C)CC(=O)N23)cc1 (stereo partly drawn) | i | i | i | i | i | i
COc1ccc(N(C(=O)c2cnccn2)C(C(=O)NCc2ccccc2)c2ccc(O)cc2)cc1 (stereo not drawn) | i | i | i | i | i | i
